According to ChEMBL document CHEMBL1138621, “Inhibition of tRNA-dependent ligase MurM from Streptococcus pneumoniae by phosphonate and sulfonamide inhibitors” (Bioorg Med Chem, 2009):
Active and inactive are the calls of the source. The rule behind the calls is not given here.

Experiments:
[1] = Inhibition of penicillin-resistant Streptococcus pneumoniae 159 recombinant MurM by liquid scintillation counting
Streptococcus pneumoniae [2] = assay: Inhibition of penicillin-resistant Streptococcus pneumoniae 159 recombinant MurM at 1 mM by liquid scintillation counting
[3] = molecular target: T1, Alanine--tRNA ligase (Streptococcus pneumoniae serotype 4 (strain ATCC BAA-334 / TIGR4)) (UniProt Q97Q48); assay: Inhibition of Streptococcus pneumoniae alanyl tRNA synthetase expressed in Escherichia coli BL21 (DE3) assessed as formation of [3H]alanyl tRNA at 100 uM
T1 sequence (whole entry): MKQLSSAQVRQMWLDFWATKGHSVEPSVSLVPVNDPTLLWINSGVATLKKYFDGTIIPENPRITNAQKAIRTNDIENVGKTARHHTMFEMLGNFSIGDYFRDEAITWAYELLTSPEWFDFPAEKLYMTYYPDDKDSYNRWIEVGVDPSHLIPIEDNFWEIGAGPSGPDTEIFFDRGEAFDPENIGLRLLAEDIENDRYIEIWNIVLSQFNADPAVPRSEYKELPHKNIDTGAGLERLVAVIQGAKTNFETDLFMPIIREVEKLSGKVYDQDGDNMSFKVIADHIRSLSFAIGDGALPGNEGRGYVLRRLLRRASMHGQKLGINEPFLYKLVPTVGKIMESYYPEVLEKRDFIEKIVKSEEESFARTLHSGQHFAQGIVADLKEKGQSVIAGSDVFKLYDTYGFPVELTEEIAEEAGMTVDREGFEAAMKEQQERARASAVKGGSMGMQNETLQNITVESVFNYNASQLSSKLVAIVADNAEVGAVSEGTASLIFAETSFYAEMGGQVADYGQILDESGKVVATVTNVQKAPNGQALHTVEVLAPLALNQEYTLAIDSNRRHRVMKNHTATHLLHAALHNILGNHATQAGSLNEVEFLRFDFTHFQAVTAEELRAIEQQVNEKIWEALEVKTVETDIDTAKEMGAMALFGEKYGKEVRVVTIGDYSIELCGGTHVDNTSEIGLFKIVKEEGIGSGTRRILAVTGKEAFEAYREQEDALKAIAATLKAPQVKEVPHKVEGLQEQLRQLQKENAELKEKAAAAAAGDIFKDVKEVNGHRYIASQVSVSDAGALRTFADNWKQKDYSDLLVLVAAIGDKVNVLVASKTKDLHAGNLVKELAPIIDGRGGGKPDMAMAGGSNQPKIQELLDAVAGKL

[4] = molecular target: T1, Alanine--tRNA ligase (Streptococcus pneumoniae serotype 4 (strain ATCC BAA-334 / TIGR4)); assay: Inhibition of Streptococcus pneumoniae alanyl tRNA synthetase expressed in Escherichia coli BL21 (DE3) assessed as formation of [3H]alanyl tRNA at 1 mM
Staphylococcus aureus [5] = assay: Antimicrobial activity against methicillin-resistant Staphylococcus aureus expressing femABX gene at 1 to 5 mM by NCCLS method; assay type: functional, organism-based
Procedure, shortened: (§1)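 Growth inhibition in liquid culture per NCCLS protocol, compounds at 1–5 mM final concentration; strains tested: S. pneumoniae 159 and pn16, S. aureus MRSA and MSSA, E. faecalis, M. flavus, E. coli.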

Micrococcus flavus = assay: Antimicrobial activity against Micrococcus flavus expressing femABX gene at 1 to 5 mM by NCCLS method; assay type: functional, organism-based; procedure, shortened: as §1
Enterococcus faecalis = assay: Antimicrobial activity against Enterococcus faecalis expressing femABX gene at 1 to 5 mM by NCCLS method; assay type: functional, organism-based; procedure, shortened: as §1
[6] = molecular target: T2, Serine--tRNA ligase (Streptococcus pneumoniae serotype 4 (strain ATCC BAA-334 / TIGR4)) (UniProt Q97SG0); assay: Inhibition of Streptococcus pneumoniae seryl tRNA synthetase expressed in Escherichia coli BL21 (DE3) assessed as formation of [3H]seryl tRNA at 100 uM
T2 sequence (whole entry): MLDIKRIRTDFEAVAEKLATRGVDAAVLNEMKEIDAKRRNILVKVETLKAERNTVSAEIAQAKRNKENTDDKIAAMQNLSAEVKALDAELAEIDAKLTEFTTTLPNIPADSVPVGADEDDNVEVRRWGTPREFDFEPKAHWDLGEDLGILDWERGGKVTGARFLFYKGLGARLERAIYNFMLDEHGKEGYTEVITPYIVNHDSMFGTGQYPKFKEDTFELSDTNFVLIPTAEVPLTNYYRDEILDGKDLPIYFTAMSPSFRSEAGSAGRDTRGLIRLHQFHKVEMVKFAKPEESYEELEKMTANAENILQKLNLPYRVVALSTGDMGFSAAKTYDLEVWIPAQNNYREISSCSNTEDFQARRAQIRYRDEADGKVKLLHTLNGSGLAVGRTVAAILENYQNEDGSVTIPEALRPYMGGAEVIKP

[7] = molecular target: T2, Serine--tRNA ligase (Streptococcus pneumoniae serotype 4 (strain ATCC BAA-334 / TIGR4)); assay: Inhibition of Streptococcus pneumoniae seryl tRNA synthetase expressed in Escherichia coli BL21 (DE3) assessed as formation of [3H]seryl tRNA at 1 mM
Streptococcus pneumoniae [8] = assay: Antibacterial activity against penicillin- resistant Streptococcus pneumoniae 159 at 1 mM by NCCLS method; assay type: functional, organism-based; procedure, shortened: as §1
Staphylococcus aureus [9] = assay: Antimicrobial activity against methicillin-susceptible Staphylococcus aureus expressing femABX gene at 1 to 5 mM by NCCLS method; assay type: functional, organism-based; procedure, shortened: as §1

Row | SMILES | inhibition (Streptococcus pneumoniae [2]) [%] | Activity (Streptococcus pneumoniae [2]) | also measured
1 | CC(N)P(=O)(O)O[C@@H]1[C@H](O)[C@@H](CO)O[C@H]1n1cnc2c(N)ncnc21 (stereo partly specified) | 55 | – | IC50 ([1]; read-out: IC50): 780 µM
2 | CC(N)P(=O)(O)O[C@H]1C[C@H](n2cnc3c(N)ncnc32)O[C@@H]1CO[Si](C)(C)C(C)(C)C (stereo partly specified) | 0 | – | –
3 | CC(N)P(=O)(O)O[C@H]1[C@@H](O)[C@H](n2cnc3c(N)ncnc32)O[C@@H]1CO (stereo partly specified) | – | – | IC50 [1]: Not Active
4 | CCCNP(=O)(OC)C(CC)NC(=O)OCc1ccccc1 (stereo unspecified) | – | inactive | –
5 | COCCOP(=O)(NCCCC[C@H](NC(=O)OC(C)(C)C)C(=O)OC)C(C)NC(=O)OCc1ccccc1 (stereo partly specified) | – | inactive | –
6 | COc1ccc(C[C@H](N)C(=O)N[C@H]2[C@@H](O)[C@H](n3cnc4c(N(C)C)ncnc43)O[C@@H]2CO)cc1 | 0 | – | –
7 | CC(N)P(=O)(O)O[C@H]1C[C@H](n2cnc3c(N)ncnc32)O[C@@H]1CO (stereo partly specified) | 95 | – | inhibition [3]: inactive; inhibition [4]: 22%; Activity (Staphylococcus aureus [5]): inactive; Activity (Micrococcus flavus): inactive; Activity (Enterococcus faecalis): inactive; inhibition [6]: inactive; IC50 ([1]; read-out: IC50): 100 µM; inhibition [7]: 28%; growth inhibition (GI) (Streptococcus pneumoniae [8]): inactive; Activity (Staphylococcus aureus [9]): inactive
8 | CC(NC(=O)OCc1ccccc1)P(=O)(O)O[C@H]1C[C@H](n2cnc3c(NC(=O)c4ccccc4)ncnc32)O[C@@H]1CO[Si](C)(C)C(C)(C)C (stereo partly specified) | 0 | – | –
9 | CC(NC(=O)OCc1ccccc1)P(=O)(O)O[C@H]1C[C@H](n2cnc3c(N)ncnc32)O[C@@H]1CO[Si](C)(C)C(C)(C)C (stereo partly specified) | 0 | – | –
10 | Nc1ncnc2c1ncn2[C@H]1C[C@H](O)[C@@H](CO)O1 | 13 | – | –
11 | COC(=O)[C@H](CCCCNP(=O)(OC)C(C)NC(=O)OCc1ccccc1)NC(=O)OC(C)(C)C (stereo partly specified) | – | inactive | –
12 | CC(NC(=O)OCc1ccccc1)P(=O)(O)O[C@H]1C[C@H](n2cnc3c(N)ncnc32)O[C@@H]1CO (stereo partly specified) | 0 | – | –
13 | CCCCOP(=O)(NCCC)C(C)NC(=O)OCc1ccccc1 (stereo unspecified) | – | inactive | –
14 | CNC(=O)OC[C@H]1O[C@@H](n2cnc3c(N)ncnc32)C[C@@H]1OP(=O)(O)C(C)N (stereo partly specified) | 3 | – | –
15 | CCCNP(=O)(OCCOC)C(C)NC(=O)OCc1ccccc1 (stereo unspecified) | – | inactive | –
16 | CCCCOP(=O)(NCCCC[C@H](NC(=O)OC(C)(C)C)C(=O)OC)C(C)NC(=O)OCc1ccccc1 (stereo partly specified) | – | inactive | –
17 | COC(=O)[C@H](CCCCNP(=O)(OC)C(NC(=O)OCc1ccccc1)c1ccccc1)NC(=O)OC(C)(C)C (stereo partly specified) | – | inactive | –
18 | CCCNP(=O)(OC)C(NC(=O)OCc1ccccc1)c1ccccc1 (stereo unspecified) | – | inactive | –
19 | Nc1ncnc2c1ncn2[C@H]1C[C@H](OP(=O)(O)O)[C@@H](CO)O1 | 15 | – | –
20 | CCCNP(=O)(OC)C(C)NC(=O)OCc1ccccc1 (stereo unspecified) | – | inactive | –
